Assay results published in ChEMBL document CHEMBL1136157, “Synthesis of 3a,4-dihydro-3H-[1]benzopyrano[4,3-c]isoxazoles, displaying combined 5-HT uptake inhibiting and alpha(2)-adrenoceptor antagonistic activities: a novel series of potential antidepressants” (Bioorg Med Chem Lett, 2003).

Experiments:
[1] = biological target: Sodium-dependent serotonin transporter (Rattus norvegicus) (UniProt P31652); assay: In vivo effective dose required to inhibit p-chloroamphetamine induced excitation in rats upon subcutaneous administration; type: functional, organism-based
Sequence of Sodium-dependent serotonin transporter (Rattus norvegicus) (P31652 whole entry): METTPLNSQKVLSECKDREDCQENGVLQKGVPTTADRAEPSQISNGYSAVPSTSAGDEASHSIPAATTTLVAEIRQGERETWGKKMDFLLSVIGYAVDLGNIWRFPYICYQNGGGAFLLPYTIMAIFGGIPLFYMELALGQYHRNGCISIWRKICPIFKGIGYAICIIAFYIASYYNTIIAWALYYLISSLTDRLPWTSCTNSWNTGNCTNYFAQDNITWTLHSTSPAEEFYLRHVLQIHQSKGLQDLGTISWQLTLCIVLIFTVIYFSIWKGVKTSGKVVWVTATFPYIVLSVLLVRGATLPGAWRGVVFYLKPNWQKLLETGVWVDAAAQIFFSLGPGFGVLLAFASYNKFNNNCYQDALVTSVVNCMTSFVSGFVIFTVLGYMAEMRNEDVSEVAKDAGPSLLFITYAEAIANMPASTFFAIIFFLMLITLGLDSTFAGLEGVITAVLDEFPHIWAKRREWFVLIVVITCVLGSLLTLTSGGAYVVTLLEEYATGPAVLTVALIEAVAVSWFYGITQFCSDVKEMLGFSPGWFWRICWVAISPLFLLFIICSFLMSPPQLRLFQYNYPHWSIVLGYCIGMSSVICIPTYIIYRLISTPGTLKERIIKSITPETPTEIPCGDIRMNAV
How it was run: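 Overnight-starved male Wistar rats (200–250 g) given test compound or solvent sc 1 h before p-chloroamphetamine (5 mg/10 mL/kg, sc). Excitation scored over a 15-min interval starting 45 min after pCA. A score <2 was the all-or-nothing criterion for inhibition (1.0% false positives, n>200). ED50 in mg/kg.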

[2] = biological target: T1, Alpha-2B adrenergic receptor (Homo sapiens, UniProt P18089); assay: In vitro binding affinity towards human alpha-2B adrenergic receptor using [3H]rauwolscine
T1 sequence (P18089 whole entry): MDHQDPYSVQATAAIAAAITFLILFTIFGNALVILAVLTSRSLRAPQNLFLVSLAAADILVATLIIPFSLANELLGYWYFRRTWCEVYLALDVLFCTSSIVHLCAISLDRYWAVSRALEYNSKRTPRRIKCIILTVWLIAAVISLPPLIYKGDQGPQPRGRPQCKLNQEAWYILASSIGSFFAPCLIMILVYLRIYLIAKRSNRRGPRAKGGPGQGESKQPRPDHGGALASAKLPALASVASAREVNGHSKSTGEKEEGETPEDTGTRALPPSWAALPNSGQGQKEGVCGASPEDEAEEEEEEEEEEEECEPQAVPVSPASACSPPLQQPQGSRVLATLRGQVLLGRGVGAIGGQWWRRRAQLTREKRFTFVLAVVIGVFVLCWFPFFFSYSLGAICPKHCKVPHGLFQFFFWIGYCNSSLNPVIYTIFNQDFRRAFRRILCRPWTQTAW

[3] = biological target: T2, Alpha-2C adrenergic receptor (Homo sapiens, UniProt P18825); assay: In vitro binding affinity towards human adrenergic alpha-2C adrenergic receptor using [3H]rauwolscine
T2 sequence (P18825 whole entry): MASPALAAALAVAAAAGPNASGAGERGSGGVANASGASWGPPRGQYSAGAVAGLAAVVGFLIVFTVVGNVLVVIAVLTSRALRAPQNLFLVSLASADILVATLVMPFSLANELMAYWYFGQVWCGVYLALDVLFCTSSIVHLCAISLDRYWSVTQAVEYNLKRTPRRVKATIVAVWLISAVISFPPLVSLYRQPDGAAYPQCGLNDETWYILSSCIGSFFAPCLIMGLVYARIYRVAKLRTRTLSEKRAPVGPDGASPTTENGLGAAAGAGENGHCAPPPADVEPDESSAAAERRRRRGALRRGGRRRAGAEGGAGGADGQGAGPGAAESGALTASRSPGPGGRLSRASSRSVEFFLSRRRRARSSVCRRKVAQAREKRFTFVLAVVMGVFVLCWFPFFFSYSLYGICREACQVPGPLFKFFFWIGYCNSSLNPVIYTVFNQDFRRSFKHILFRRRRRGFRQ

[4] = biological target: T3, Alpha-2A adrenergic receptor (Homo sapiens, UniProt P08913); assay: In vitro binding affinity towards human alpha-2A adrenergic receptor using [3H]rauwolscine
T3 sequence (P08913 whole entry): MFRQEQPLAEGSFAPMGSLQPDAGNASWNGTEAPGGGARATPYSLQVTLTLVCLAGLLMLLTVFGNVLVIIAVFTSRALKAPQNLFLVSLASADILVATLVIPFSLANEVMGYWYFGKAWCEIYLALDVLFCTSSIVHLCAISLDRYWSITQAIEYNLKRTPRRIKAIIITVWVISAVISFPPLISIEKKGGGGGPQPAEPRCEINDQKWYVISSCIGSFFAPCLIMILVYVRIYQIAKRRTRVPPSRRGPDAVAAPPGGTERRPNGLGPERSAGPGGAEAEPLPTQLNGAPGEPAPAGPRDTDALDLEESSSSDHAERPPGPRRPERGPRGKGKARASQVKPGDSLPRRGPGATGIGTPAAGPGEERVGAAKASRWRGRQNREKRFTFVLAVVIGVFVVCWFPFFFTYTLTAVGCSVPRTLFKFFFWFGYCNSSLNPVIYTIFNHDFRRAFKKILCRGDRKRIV

[5] = biological target: Adrenergic receptor alpha-2 (Rattus norvegicus) (UniProt P22086+P19328+P22909); assay: In vivo effective dose required to inhibit xylazine-induced loss of righting in rats upon subcutaneous administration; type: functional, organism-based

Row | Structure (SMILES) | ED50 [1] | Ki [2] | Ki [3] | Ki [4] | ED50 [5]
1 | COc1cc2c(cc1OC)C1=NO[C@@H](CN3CCN(C/C=C\c4ccccc4)CC3)[C@@H]1CO2 | 10 mg/kg |  |  |  | 
2 | COc1cc2c(cc1OC)C1=NO[C@@H](CN3CCN(C/C(C)=C/c4ccccc4)CC3)[C@@H]1CO2 (stereo in doubt; (-)15f) [listing 1 of 2 here] |  | 15 nM | 1.4 nM |  | 
3 | COc1cc2c(cc1OC)C1=NOC(CN3CCN(CCC(=O)c4ccccc4)CC3)C1CO2 (centres undefined) |  |  | 5.3 nM | 12 nM | 
4 | COc1cc2c(cc1OC)C1=NOC(CN3CCN(Cc4cc5ccccc5s4)CC3)C1CO2 (centres undefined) | 2.5 mg/kg | > 1000 nM | 89 nM | 98 nM | > 10 mg/kg
5 | COc1cc2c(cc1OC)C1=NOC(CN3CCN(CC4=Cc5ccccc5C4)CC3)C1CO2 (centres undefined) | 0.32 mg/kg | 315 nM | 4.7 nM | 22 nM | 10 mg/kg
6 | COc1cc2c(cc1OC)C1=NO[C@@H](CN3CCN(C/C(C)=C/c4ccccc4)CC3)[C@@H]1CO2 (stereo in doubt; (+)15f) [listing 1 of 2 here] |  |  |  |  | 3.1 mg/kg
7 | COc1cc2c(cc1OC)C1=NOC(CN3CCN(C/C=C/c4ccccc4)CC3)C1CO2 (centres undefined) | 0.76 mg/kg | 42 nM |  |  | 2.5 mg/kg
8 | COc1cc2c(cc1OC)C1=NOC(CN3CCN(Cc4cnc5ccccc5c4)CC3)C1CO2 (centres undefined) | 5 mg/kg | > 1000 nM | 30 nM | 34 nM | 5 mg/kg
9 | COc1cc2c(cc1OC)C1=NO[C@@H](CN3CCN(C/C=C/c4ccccc4)CC3)[C@@H]1CO2 (stereo in doubt; (+)5) [listing 1 of 2 here] |  | 14 nM |  |  | 
10 | COc1cc2c(cc1OC)C1=NO[C@@H](CN3CCN(C/C=C(\C)c4ccccc4)CC3)[C@@H]1CO2 (stereo in doubt; (+)15g) [listing 1 of 2 here] | 0.5 mg/kg |  |  |  | 0.32 mg/kg
11 | COc1cc2c(cc1OC)C1=NO[C@@H](CN3CCN(C/C(C)=C/c4ccccc4)CC3)[C@@H]1CO2 (stereo in doubt; (+)15f) [listing 2 of 2 here] |  | 3 nM | 0.1 nM |  | 
12 | COc1ccc2c(c1)OCC1C2=NOC1CN1CCN(C/C=C/c2ccccc2)CC1 (centres undefined) | 1.4 mg/kg | 16 nM | 1.9 nM |  | 2 mg/kg
13 | COc1cc2c(cc1OC)C1=NO[C@@H](CN3CCN(C/C=C(\C)c4ccccc4)CC3)[C@@H]1CO2 (stereo in doubt; (-)15g) [listing 1 of 2 here] |  | 405 nM | 10 nM |  | 
14 | COc1cc2c(cc1OC)C1=NOC(CN3CCN(CCc4ccccc4)CC3)C1CO2 (centres undefined) | 10 mg/kg | > 1000 nM | 89 nM | 234 nM | > 10 mg/kg
15 | COc1ccc2c(c1)C1=NOC(CN3CCN(C/C=C/c4ccccc4)CC3)C1CO2 (centres undefined) | 5 mg/kg | 12 nM | 2.3 nM | 0.8 nM | 2.5 mg/kg
16 | COc1cc2c(cc1OC)C1=NO[C@@H](CN3CCN(Cc4ccc5ccccc5c4)CC3)[C@@H]1CO2 (stereo in doubt; (-)15h) [listing 1 of 2 here] | 1.5 mg/kg |  |  |  | 10 mg/kg
17 | COc1cc2c(cc1OC)C1=NOC(CN3CCN(Cc4ccc5ncccc5c4)CC3)C1CO2 (centres undefined) | 0.63 mg/kg | 721 nM | 36 nM | 117 nM | 5 mg/kg
18 | COc1cc2c(cc1OC)C1=NOC(CN3CCN(CCCc4ccccc4)CC3)C1CO2 (centres undefined) | 5 mg/kg | 42 nM | 1.9 nM | 26 nM | 2.5 mg/kg

Row | Structure (SMILES) | ED50 [1] | Ki [2] | Ki [3] | Ki [4] | ED50 [5]
19 | COc1cc2c(cc1OC)C1=NO[C@@H](CN3CCN(Cc4ccc5ccccc5c4)CC3)[C@@H]1CO2 (stereo in doubt; (-)15h) [listing 2 of 2 here] |  | 95 nM | 9.5 nM |  | 
20 | COc1cc2c(cc1OC)C1=NO[C@@H](CN3CCN(C/C(C)=C/c4ccccc4)CC3)[C@@H]1CO2 (stereo in doubt; (-)15f) [listing 2 of 2 here] |  |  |  |  | > 10 mg/kg
21 | COc1cc2c(cc1OC)C1=NO[C@@H](CN3CCN(C/C=C/c4ccccc4)CC3)[C@@H]1CO2 (stereo in doubt; (+)5) [listing 2 of 2 here] | 0.51 mg/kg |  |  |  | 2.5 mg/kg
22 | Fc1ccc2c(c1)CC(CC1CN=CN1)C2 (centres undefined) | 2 mg/kg | 23 nM | 19 nM |  | 2.7 mg/kg
23 | COc1cc2c(cc1OC)C1=NO[C@@H](CN3CCN(Cc4ccc5ccccc5c4)CC3)[C@@H]1CO2 (stereo in doubt; (+)15h) [listing 1 of 2 here] |  | 14 nM | 0.8 nM |  | 
24 | COc1cc2c(cc1OC)C1=NOC(CN3CCN(Cc4ccccc4)CC3)C1CO2 (centres undefined) | 8 mg/kg | 995 nM | 89 nM | 186 nM | > 10 mg/kg
25 | COc1cc2c(cc1OC)C1=NOC(CN3CCN(Cc4ccc5ccccc5c4)CC3)C1CO2 (centres undefined) | 0.79 mg/kg | 49 nM | 3.1 nM |  | 5 mg/kg
26 | C(=C\c1ccccc1)/CN1CCN(CC2ON=C3c4ccccc4OCC32)CC1 (centres undefined) | 5 mg/kg | 2 nM | 1.7 nM |  | 2 mg/kg
27 | COc1cc2c(cc1OC)C1=NO[C@@H](CN3CCN(C/C=C/c4ccccc4)CC3)[C@@H]1CO2 (stereo in doubt; (-)5) [listing 1 of 2 here] |  | 42 nM |  |  | 
28 | COc1cccc2c1CCC[C@H]2CN(C)CCc1ccc2ccoc2c1 | 10 mg/kg | 11 nM | 2.1 nM |  | > 10 mg/kg
29 | COc1cc2c(cc1OC)C1=NO[C@@H](CN3CCN(C/C=C(\C)c4ccccc4)CC3)[C@@H]1CO2 (stereo in doubt; (+)15g) [listing 2 of 2 here] |  | 14 nM | 0.2 nM |  | 
30 | COc1cc2c(cc1OC)C1=NO[C@@H](CN3CCN(C/C=C/c4ccccc4)CC3)[C@@H]1CO2 (stereo in doubt; (-)5) [listing 2 of 2 here] | 2.5 mg/kg |  |  |  | 5 mg/kg
31 | COc1cc2c(cc1OC)C1=NO[C@@H](CN3CCN(C/C=C(\C)c4ccccc4)CC3)[C@@H]1CO2 (stereo in doubt; (-)15g) [listing 2 of 2 here] | > 10 mg/kg |  |  |  | > 10 mg/kg
32 | COc1cc2c(cc1OC)C1=NOC(CN3CCN(Cc4csc5ccccc45)CC3)C1CO2 (centres undefined) |  | 370 nM | 13 nM | 66 nM | 
33 | COc1cc2c(cc1OC)C1=NOC(CN3CCN(Cc4cccc5ccccc45)CC3)C1CO2 (centres undefined) | 3.2 mg/kg | > 1000 nM | 89 nM | 234 nM | > 10 mg/kg
34 | COc1cc2c(cc1OC)C1=NOC(CN3CCN(C/C(C)=C/c4ccccc4)CC3)C1CO2 (centres undefined) |  | 7.5 nM | 0.2 nM |  | 1 mg/kg
35 | COc1cc2c(cc1OC)C1=NOC(CN3CCN(C/C=C(\C)c4ccccc4)CC3)C1CO2 (centres undefined) | 0.2 mg/kg | 31 nM | 0.6 nM |  | 2.5 mg/kg
36 | COc1cc2c(cc1OC)C1=NO[C@@H](CN3CCN(Cc4ccc5ccccc5c4)CC3)[C@@H]1CO2 (stereo in doubt; (+)15h) [listing 2 of 2 here] | 0.08 mg/kg |  |  |  | 6.1 mg/kg
